Compound activity (PubChem)
Autophagy HCS = autophagy modulation, high-content screen. MEF GFP-LC3 puncta imaging; test concentration mostly 10 µM. calls only at 10 µM (by protocol). 190,000 compounds, 0.98% hits. AID 463193;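 active means percentage of spot-positive cells more than 3 SD above its plate mean, without a fluorescence outlier flag or 80% toxicity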;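 further: spot-positive cell cutoff set from DMSO-treated cells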
Dynein transport = blocks dynein driven cargo transport along microtubules; 3617.4 mouse cells, GR-EGFP nuclear translocation imaging; test concentration mostly 20 µM; stimulated with dexamethasone, 1 µM; stronger effect = lower value; z-score, hits read low; 220,000 compounds, 0.47% hits; AID 1381;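 active means plate z-score of nuclear minus cytoplasmic receptor signal below a set negative limit, without overly bright fluorescence or cell loss, cut at about -3.5 in these data, passing the limit was not always enough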;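 further: z-score of nuclear minus cytoplasmic ring GR-EGFP intensity difference per well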
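Buffer or medium – tet-free medium with charcoal-stripped serum · Signal – automated 10x imaging of fixed Hoechst-stained cells · Also added – dexamethasone agonist, 1.0 µM final, for 30 min · Incubation – induction 48 h, compound 1 h, agonist 30 min · Read-out – GR-EGFP nuclear translocation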
bCat KO growth = beta-catenin-lacking colon tumor cell growth suppression; HCT116 beta-catenin knockout viability, CellTiter-Glo, 60 h; stronger effect = lower value; viability, % at 10 µM; 140,000 compounds, 1.5% hits; AID 818;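 active means viability at or under a set limit, the compound median less 4 SD, cut at about 6% in these data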;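 further: 0% = Hyamine 1622 control at 20 µM and 100% = untreated cell control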
HCT116 PTEN-null = growth suppressors of cells with PTEN tumor suppressor deletion; HCT116 PTEN-null viability, CellTiter-Glo, 60 h; stronger effect = lower value; viability, % at 10 µM; 140,000 compounds, 1.2% hits;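 active means viability at or below a set limit, 4 SD under the median of all tested compounds, cut at about 3.7% in these data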;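 further: PTEN knockout HCT116 line with beta catenin targeted HCT116 as companion control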
Lmaj promast = Leishmania major promastigote growth inhibition; Leishmania major promastigotes, resazurin fluorescence viability; inhibition, % at 10 µM; 200,000 compounds, 9% hits; AID 1063; in the data active means inhibition above about 50%;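 further: promastigotes grown with compound for 44 hours at 28 °C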
Active calls of the source: *; i = inactive; nt = no result given; + = active, no number. Only some compounds are listed: those with a hit (about 9.2% of all), similar ones and a draw of the others.

SMILES	Autophagy HCS	Dynein transport	bCat KO growth	HCT116 PTEN-null	Lmaj promast
CCOc1ccc(-n2c(N)c(C(=O)NCc3ccco3)c3nc4ccccc4nc32)cc1	i	-0.85	12	9	6
COc1ccc(C(=O)C(CCCCC(CN(C)C)C(=O)c2ccc(OC)cc2)CN(C)C)cc1 (stereo not given)	i	-0.18	18	18	100*
COc1ccc(N2CCN(CC(O)COc3ccccc3[N+](=O)[O-])CC2)cc1 (stereo not given)	i	-0.17	91	89	92*
CCCCCCCCCCCCCCCC(O)C(N)CO (stereo not given)	i	1.2	1.9*	1.5*	100*
c1ccc2c(c1)OCCOCCOCCOCCOCCOc1ccccc1OCCOCCOCCO2	i	-0.59	31	30	100*
O=C(OCC(=O)C12CC3CC(CC(C3)C1)C2)c1cccnc1Cl	i	-0.34	82	97	60*
O=C(Nc1ccc([N+](=O)[O-])cc1Br)c1cccnc1	i	2.2	76	100	54*
O=C(CCN1C(=O)c2ccccc2C1=O)Oc1ccc2ccccc2c1	i	-0.3	89	97	-5
COc1cc(C)c(C)cc1S(=O)(=O)N1CCCCC1c1cccnc1 (stereo not given)	i	-0.17	66	74	92*
CCn1nc(C(=O)OCC(=O)Nc2nc(-c3ccc(OC)cc3)cs2)c2ccccc2c1=O	i	0.34	92	93	2
CC(O)CNC12CC3CC(CC(C3)C1)C2 (stereo not given)	i	-0.18	nt	nt	-5
CN(C(=O)COc1cc(=O)n(C)c2ccccc12)c1ccc(Cl)cc1	i	-0.42	89	89	9
Cc1[nH][nH]c(=O)c1C(c1ccc(-c2ccc(C(=O)O)cc2)o1)c1c(C)[nH][nH]c1=O	i	-0.24	nt	nt	-6
COc1ccc(C(NC(=O)C(C)C)c2c(O)ccc3ccccc23)cc1OC (stereo not given)	i	0.029	94	95	99*
Cc1cc(S(=O)(=O)NC(C)C)ccc1OCC(=O)NCc1ccccc1	i	0.16	nt	nt	-6
Cc1cc(C(=O)COC(=O)C2=NNC(=O)CC2)c(C)n1-c1ccccc1	i	-0.3	86	80	-3
Cc1cc2ccccn2c1C(=O)Nc1ccccc1	i	-0.26	nt	nt	-3
Nc1cnn(Cc2ccc(F)cc2)c1	i	-0.28	nt	nt	15
COc1ccc2c(=O)c3c(=O)n(Cc4ccco4)c(-c4cc(OC)c(OC)c(OC)c4)nc3oc2c1	i	-0.2	54	49	67*
CCOc1ccc2cc(C3CC(c4ccco4)=NN3S(C)(=O)=O)c(Cl)nc2c1 (stereo not given)	nt	0.19	nt	nt	nt
O=C(N/N=C/c1ccc(-c2ccc([N+](=O)[O-])cc2)o1)[C@H]1C[C@@H]1c1ccccc1	nt	0.098	nt	nt	nt
CC1CCCN(C(=O)C2CCN(CC3CC=CCC3)CC2)C1 (stereo not given)	i	-0.0062	90	91	94*
CNC(=S)N1N=C(c2ccc(OC)cc2)CC1c1ccc(Cl)cc1Cl (stereo not given)	i	0.55	nt	nt	100*
Oc1cccc(C(Nc2nccs2)c2ccc3cccnc3c2O)c1 (stereo not given)	i	-0.86	nt	nt	100*
COc1ccc(Cl)cc1NC(=O)Nc1cccc([N+](=O)[O-])c1C	i	-0.74	3.1*	4	21
SMILES	Autophagy HCS	Dynein transport	bCat KO growth	HCT116 PTEN-null	Lmaj promast
FC(F)(F)c1cccc(NC(=S)N(CCCN2CCCC2)Cc2cccn2Cc2ccc(Cl)cc2)c1	+	0.21	nt	nt	100*
COC(=O)C1=C(C)N(C)C(=O)NC1c1ccccc1 (stereo not given)	i	2.2	106	102	4
COc1ccc(-c2cc3nc(C)cc(N4CC(C)CC(C)C4)n3n2)cc1 (stereo not given)	i	-1.1	79	69	16
CCOc1ccc2nc3sc(C(=O)N4CCOCC4)c(N)c3cc2c1	i	0.084	nt	nt	93*
COC(=O)N/N=C/c1sc(N2CCCCC2)nc1-c1cccs1	i	0.22	nt	nt	42
COc1ccc(C2C(C(=O)NCc3cccnc3)c3ccccc3C(=O)N2C)cc1OC (stereo not given)	i	-0.2	90	100	-4
CCNC(=O)N(C(=O)NCC)n1c(C)nnc1C	i	-1.1	89	94	18
Cc1ccc(S(=O)(=O)c2c(N)n(/N=C/c3ccco3)c3nc4ccccc4nc23)cc1	i	0.45	71	58	59*
COC(=O)c1cc(=O)n(Cc2ccco2)c(=Nc2ccc(F)cc2)s1	i	-4.6*	nt	nt	96*
CC(=O)Nc1ccc(CN2CCCC(C(=O)c3cccc(C(F)(F)F)c3)C2)cc1 (stereo not given)	i	-0.5	nt	nt	23
Cc1csc(SCC(=O)c2cc(C)n(Cc3cccs3)c2C)n1	i	-0.27	75	70	56*
Cc1nnc(N/N=C\c2ccc(-c3ccccc3[N+](=O)[O-])o2)n1N	i	-0.26	91	95	58*
CCCCCCN(C(=O)CCCCCN1C(=O)NC(c2ccc(-c3ccccc3)cc2)C(C(=O)OCc2ccccc2)=C1C)C(C)C(=O)NCCCC (stereo not given)	+	0.5	55	62	-2
CCOc1ccc2[nH]c(=O)c(CN(Cc3cccs3)C(CC)c3nnnn3C(C)(C)CC)cc2c1 (stereo not given)	i	0.27	30	18	75*
CN(C)c1ccc(CNC23CC4CC(CC(C4)C2)C3)cc1	i	-0.52	nt	nt	87*
Fc1ccc(OCCCCCN2CCCC2)cc1	i	-0.16	81	80	87*
CSc1cccc(NS(=O)(=O)c2ccc(F)cc2)c1	i	0.72	83	77	55*
COc1ccc(CN2CNc3nc4ccccc4n3C2)cc1	i	1	11	17	62*
CNC(=O)c1ccc(Nc2nnc(-c3ccc(C)c(S(=O)(=O)NCC4CCCO4)c3)c3ccccc23)cc1 (stereo not given)	i	0.2	88	95	-4
O=C(c1ccc(F)cc1)N1CCN(C2CCC(c3ccccc3)CC2)CC1 (stereo not given)	i	-0.92	nt	nt	92*
Cc1ccn2c(C=O)c(-c3ccc(F)cc3)c(C=O)c2c1	i	-0.19	nt	nt	35
Cn1c(=O)c2cc(S(=O)(=O)Nc3cc(C(=O)O)cc(C(=O)O)c3)ccc2n(C)c1=O	i	-0.51	nt	nt	-9
CC1=Nc2ccccc2N=C(NC(=O)c2ccccc2)C1c1ccccc1 (stereo not given)	i	-0.37	nt	nt	54*
COCc1cc(=O)[nH]c(Nc2nc(C)c3cc(OC)ccc3n2)n1	i	-0.084	88	93	31
Cc1cc(C(C)(C)C)oc1C(=O)N(CC(=O)NC1CCCC1)c1c(C)cccc1C	i	-0.6	51	47	24
Cc1ccc(-n2c(SCc3cn4ccsc4n3)nc3ccccc3c2=O)cc1	i	-0.0016	85	77	85*
O=C(c1ccc(Cl)cc1)N1CCN(c2ccc([N+](=O)[O-])c(NCc3cccnc3)c2)CC1	i	1.3	nt	nt	85*
COC(=O)N/N=C(\C)c1ccccc1Br	i	0.78	94	88	-3
